Experimental data: ChEMBL document CHEMBL4364240, “Tetracyclines as Inhibitors of Pre-microRNA Maturation: A Disconnection between RNA Binding and Inhibition” (ACS Med Chem Lett, 2019)
Calls of active or inactive are those of the source. The calls are words filed in the database; no cut-off is given here.

Key:
[1] = Inhibition of biotinylated pre-let-7d microRNA (unknown origin) maturation preincubated for 15 mins followed by Pre-let-7d addition and measured after 5 hrs by cat-ELCCA
Method in brief: (§1)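 Dose-response cat-ELCCA in which Dicer is in excess over the biotinylated pre-miRNA substrate to ensure adequate signal-to-background. IC50 values are derived from the inhibition curves and reported as 95% confidence intervals.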

microRNA 21 [2] = assay: Inhibition of Dicer mediated biotinylated pre-miRNA-21 (unknown origin) maturation preincubated for 15 mins followed by pre-miRNA-21 addition and measured after 5 hrs by cat-ELCCA; type: nucleic-acid assay; method in brief: as §1
microRNA 21 [3] = assay: Binding affinity to biotinylated pre-miRNA-21 (unknown origin) by SPR analysis; type: nucleic-acid assay
microRNA 21 [4] = assay: Inhibition of Dicer mediated 5'-biotinylated PEG linked pre-miRNA-21 (unknown origin) maturation; type: nucleic-acid assay
microRNA 21 [5] = assay: Inhibition of Dicer mediated biotinylated pre-miRNA-21 (unknown origin) maturation at 1 mM measured after 15 mins by cat-ELCCA relative to control; type: nucleic-acid assay
Method in brief: (§2)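 Single-point cat-ELCCA screen at 1.0 mM compound. Recombinant Dicer is used in excess over the pre-miRNA substrate to give enough signal-to-background. The read-out is percent inhibition of processing.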

[6] = Inhibition of biotinylated pre-let-7d (unknown origin) maturation at 1 mM preincubated for 15 mins followed by Pre-let-7d addition and measured after 5 hrs by cat-ELCCA; method in brief: as §2
[7] = Binding affinity to biotinylated pre-let-7d microRNA (unknown origin) by SPR analysis
microRNA 21 [8] = assay: […] miR-21 RNA in human HeLA cells transfected with pmirGLO empty vector incubated for 48 hrs by Dual-Glo luciferase assay; type: cell-based
microRNA 21 [9] = assay: […] miR-21 RNA in human HeLA cells transfected with pmir21 vector incubated for 48 hrs by Dual-Glo luciferase assay; type: cell-based
microRNA 21 [10] = assay: Inhibition of Dicer mediated biotinylated pre-miRNA-21 (unknown origin) maturation in presence of 1;1 ratio of CaCl2 and MgCl2 preincubated for 15 mins followed by pre-miRNA-21 addition and measured after 5 hrs by cat-ELCCA; type: nucleic-acid assay
Escherichia coli = assay: Inhibition of Escherichia coli RNase 3 dsRBD assessed as inhibition of pre-miRNA-21 maturation incubated for 0.5 to 1 hr
microRNA 21 [11] = assay: Inhibition of Dicer mediated biotinylated pre-miRNA-21 (unknown origin) maturation in presence of 1 to 3 mM MgCl2 preincubated for 15 mins followed by pre-miRNA-21 addition and measured after 5 hrs by cat-ELCCA; type: nucleic-acid assay

SMILES	IC50 (microRNA 21 [2]) [µM]	inhibition (microRNA 21 [5])	IC50 ([1]; read-out: IC50) [µM]	also measured
O=c1nc(/C=C/c2ccc(O)c(O)c2)oc2ccccc12	692			IC50 [1]: Not Active
COc1ccc(-c2cc(-c3cc(OC)ccc3O)[nH]n2)cc1	148			IC50 [1]: Not Active
Nc1ccc(-c2nc3cc(-c4nc5ccccc5o4)ccc3[nH]2)cc1	229			IC50 [1]: Not Active
CN1c2ccccc2C(C)(C)C12C=Cc1cc(O)ccc1O2 (centres undefined)	15			IC50 [1]: Not Active
CN1CCN(c2ccc3nc(-c4ccc5nc(-c6ccc(O)cc6)[nH]c5c4)[nH]c3c2)CC1				Kd (microRNA 21 [3]; read-out: Kd): 0.1 to 0.7 µM
Oc1ccc(-c2csc(Cc3c[nH]c4ccccc34)n2)cc1O	398			IC50 [1]: Not Active
O=c1oc2c(-c3cccc(Cl)c3)cc(O)cc2s1	645			IC50 [1]: Not Active
CC(=O)Oc1cccc2c1C(=O)C1=C(O)[C@]3(OC(C)=O)C(=O)C(C(N)=O)=C(O)[C@@H](N(C)C)[C@@H]3[C@@H](OC(C)=O)[C@@H]1[C@]2(C)OC(C)=O				inhibition (microRNA 21 [4]): Active
CN(C)[C@@H]1C(O)=C(C(N)=O)C(=O)[C@@]2(O)C(O)=C3C(=O)c4c(O)ccc(Cl)c4[C@@H](O)[C@H]3C[C@@H]12		40 to 100%		
CN(C)[C@H]1C(O)=C(C(N)=O)C(=O)[C@@]2(O)C(O)=C3C(=O)c4c(O)cccc4[C@@](C)(O)[C@H]3C[C@@H]12		40 to 100%		
CN(C)c1cc(NC(=O)CNC(C)(C)C)c(O)c2c1C[C@H]1C[C@H]3[C@H](N(C)C)C(O)=C(C(N)=O)C(=O)[C@@]3(O)C(O)=C1C2=O		40 to 100%		
CN1CCN(c2ccc3[nH]c(-c4ccc5[nH]c(-c6ccc(O)cc6)nc5c4)nc3c2)CC1		inactive		inhibition [6]: inactive
Cc1c2c(c(O)c3c(O)cccc13)C(=O)[C@]1(O)C(=O)C(C(N)=O)=C(O)[C@@H](N(C)C)[C@@H]1C2		40 to 100%		
CN(C)[C@@H]1C(O)=C(C(N)=O)C(=O)[C@@]2(O)C(O)=C3C(=O)c4c(O)ccc(Cl)c4[C@@](C)(O)[C@H]3C[C@@H]12 [CHLORTETRACYCLINE]	155 to 274	40 to 100%	237 to 307	
C[C@H]1c2cccc(O)c2C(=O)C2=C(O)[C@]3(O)C(=O)C(C(N)=O)=C(O)[C@@H](N(C)C)[C@@H]3[C@@H](O)[C@@H]21 [DOXYCYCLINE]	433 to 1410	40 to 100%	433 to 1300	
NC[C@@H]1O[C@H](O[C@H]2[C@@H](O)[C@H](O[C@@H]3[C@@H](O)[C@H](N)C[C@H](N)[C@H]3O[C@H]3O[C@H](CN)[C@@H](O)[C@H](O)[C@H]3N)O[C@@H]2CO)[C@H](N)[C@@H](O)[C@@H]1O [FRAMYCETIN]		inactive		inhibition [6]: inactive; Kd (microRNA 21 [3]; read-out: Kd): 0.1 to 0.7 µM
NC(=O)C1=C(O)C[C@@H]2C[C@@H]3Cc4cccc(O)c4C(=O)C3=C(O)[C@]2(O)C1=O [INCYCLINIDE]	358 to 469		383 to 775	Kd [7]: Not Active; inhibition [1]: Dose-dependent effect; Kd (microRNA 21 [3]): Not Active; inhibition (microRNA 21 [2]): Dose-dependent effect
NC[C@H]1O[C@H](O[C@H]2[C@H](O)[C@@H](O[C@H]3O[C@H](CO)[C@@H](O)[C@H](N)[C@H]3O)[C@H](N)C[C@@H]2N)[C@H](O)[C@@H](O)[C@@H]1O [KANAMYCIN]		inactive		inhibition [6]: inactive; Kd (microRNA 21 [3]; read-out: Kd): 0.1 to 0.7 µM
C=C1c2c(Cl)ccc(O)c2C(=O)C2=C(O)[C@]3(O)C(=O)C(C(N)=O)=C(O)[C@@H](N(C)C)[C@@H]3[C@@H](O)[C@H]12 [MECLOCYCLINE]	62 to 196	40 to 100%	80 to 240	Kd ([7]; read-out: Kd): 5.8 µM; Kd (microRNA 21 [3]; read-out: Kd): 2.1 µM; Activity (microRNA 21 [8]): inactive; Activity (microRNA 21 [9]): inactive
C=C1c2cccc(O)c2C(=O)C2=C(O)[C@]3(O)C(=O)C(C(N)=O)=C(O)[C@@H](N(C)C)[C@@H]3[C@@H](O)[C@H]12 [METHACYCLINE]	56 to 437	40 to 100%	97 to 749	inhibition (microRNA 21 [10]): Active; inhibition (Escherichia coli): Active; Kd ([7]; read-out: Kd): 17 µM; Kd (microRNA 21 [3]; read-out: Kd): 9.9 µM; Activity (microRNA 21 [8]): inactive; Activity (microRNA 21 [9]): inactive; inhibition (microRNA 21 [11]): Active
CN(C)c1ccc(O)c2c1C[C@H]1C[C@H]3[C@H](N(C)C)C(O)=C(C(N)=O)C(=O)[C@@]3(O)C(O)=C1C2=O [MINOCYCLINE]	305 to 539	40 to 100%	437 to 744	
CN(C)[C@@H]1C(O)=C(C(N)=O)C(=O)[C@@]2(O)C(O)=C3C(=O)c4c(O)cccc4[C@@](C)(O)[C@H]3[C@H](O)[C@@H]12 [OXYTETRACYCLINE]	200 to 918	40 to 100%	431 to 1020	
CN[C@@H]1[C@H](O[C@H]2[C@H](O[C@H]3[C@H](O)[C@@H](O)[C@H](N=C(N)N)[C@@H](O)[C@@H]3N=C(N)N)O[C@@H](C)[C@]2(O)C=O)O[C@@H](CO)[C@H](O)[C@H]1O [STREPTOMYCIN]		inactive		inhibition [6]: inactive; Kd (microRNA 21 [3]; read-out: Kd): 0.1 to 0.7 µM
CN(C)[C@@H]1C(O)=C(C(N)=O)C(=O)[C@@]2(O)C(O)=C3C(=O)c4c(O)cccc4[C@@](C)(O)[C@H]3C[C@@H]12 [TETRACYCLINE]	434 to 1000	40 to 100%	421 to 865	Activity (microRNA 21 [8]): inactive; Activity (microRNA 21 [9]): inactive
